According to the RNAGym collection of RNA variant scans (doi:10.1126/science.aae0568):
Variants at the floor of the assay were thinned out.

B1: tRNA (parent)
chain: GUUCCGUUGGCGUAAUGGUAACGCGUCUCCCUCCUAAGGAGAAGACUGCGGGUUCGAGUCCCGUACGGAACG

Variants of: B1
Test: yeast fitness relative to wild type (ratio to wild type); higher = fitter; tRNA-Arg(CCU), competitive growth, 37 C, YPD
How it was run: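 Gene amplicons from the start population and from each of six end populations were read by 100-nucleotide paired-end sequencing. Those end populations came from pooled Saccharomyces cerevisiae strains carrying tRNA-Arg(CCU) gene variants at the native locus, competed in YPD at 37°C for 24 hours. Fitness relative to wild type was worked out from changes in genotype frequencies. Genotypes needed ≥ 100 starting reads, and estimates < 0.5 were set to 0.5.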
Variant C34U A57U has a yeast fitness of no more than 0.5.
C34U A57G showed a yeast fitness of 0.737.
C34U C62U gave a yeast fitness of 0.673.
Variant A36G U64C has a yeast fitness of 0.78.
A36C A43U showed a yeast fitness of 0.575.
Variant C34U G50A G56C has a yeast fitness of 0.662.
With A36U A65U G67A A70G the yeast fitness was no more than 0.5.
In the case of A36G C49U U64C G68C, the yeast fitness is reported as no more than 0.5.
Variant A36U A45U U53A C62A has a yeast fitness of no more than 0.5.
C34U C49U A65C gave a yeast fitness of 0.612.
Work on A36G U59C C61A C62U yielded a yeast fitness of no more than 0.5.
For C34U A40C, the yeast fitness was 0.613.
U35C G44A C46G G50C U53A C66A showed a yeast fitness of no more than 0.5.
Variant A36C G48A has a yeast fitness of 0.594.
With C34U G44C U47G A65G the yeast fitness was no more than 0.5.
For U35G A45U, the yeast fitness was 0.589.
With U35A A45C G56A the yeast fitness was 0.636.
For A36C A42U A65U, the yeast fitness was 0.647.
For U35C A65C, the yeast fitness was 0.807.
For U35G G63A, the yeast fitness was 0.7.
Variant A36G A45C A57C U64A G68A has a yeast fitness of no more than 0.5.
For C34U G51C G58C, the yeast fitness was no more than 0.5.
Variant U35A A36U G39A has a yeast fitness of 0.567.
With U35C C60G the yeast fitness was 0.602.
For U35C C46U A69U, the yeast fitness was 0.832.
For C34U G44C U47G, the yeast fitness was 0.659.
C34U G58A A65U showed a yeast fitness of 0.618.
Variant A36C U59C has a yeast fitness of 0.562.
In the case of U35A A37G A43U A45C C61U, the yeast fitness is reported as no more than 0.5.
With A36G U64C C66U the yeast fitness was 0.768.
For A36C U47A G56U, the yeast fitness was 0.617.
Variant A36G A40U G44A has a yeast fitness of 1.06.
For A36G A45U A70U, the yeast fitness was 0.708.
C34U G68C gave a yeast fitness of 0.773.
Variant C34U G39C G50A has a yeast fitness of 0.557.
Variant U35G A65U has a yeast fitness of 0.606.
With U35G G67A the yeast fitness was 0.616.
A36C G48C C62U gave a yeast fitness of no more than 0.5.
For U35G G52A, the yeast fitness was no more than 0.5.
With U35C G68C the yeast fitness was 0.644.
U35C G68A showed a yeast fitness of 0.67.
In the case of U35C G68U, the yeast fitness is reported as 0.657.
For A36U A42U C46U G56C C61G A65U G67A A70G, the yeast fitness was no more than 0.5.
Variant U35A A40U C46G U53A has a yeast fitness of no more than 0.5.
Work on A36U C61U yielded a yeast fitness of 0.693.
Work on U35A G41A C55U yielded a yeast fitness of 0.539.
Work on U35A C60G C62G G68A yielded a yeast fitness of no more than 0.5.
Variant A36G A57G C61U has a yeast fitness of 0.56.
Variant A36C A40U C46A G68C has a yeast fitness of 0.584.
With U35A A40U A57U the yeast fitness was 0.625.
Variant A36U A40U C60A has a yeast fitness of 0.713.
Work on C34U C46U A69G A70U yielded a yeast fitness of no more than 0.5.
In the case of A36C G52A, the yeast fitness is reported as no more than 0.5.
For A36G C61G, the yeast fitness was 0.659.
C34U G39C A45G gave a yeast fitness of no more than 0.5.
For A36C G38C A45G, the yeast fitness was 0.585.
In the case of A36G A45C C55G G58C, the yeast fitness is reported as 0.689.
For C34U C62G C66G G67U, the yeast fitness was no more than 0.5.
Variant A36G G67C has a yeast fitness of 0.759.
With A36C A40G C46U the yeast fitness was 0.569.
A36G C49U A69C showed a yeast fitness of 0.836.
Variant A36G G39C C49U U54G has a yeast fitness of 0.58.
A36G A37C A43G gave a yeast fitness of 0.63.
Variant U35G C55U has a yeast fitness of 0.664.
U35A A69U gave a yeast fitness of 0.806.
C34U C49U gave a yeast fitness of 0.866.
For A36C G38C, the yeast fitness was 0.524.
In the case of C34U A65U, the yeast fitness is reported as 0.574.
With C34U C61A the yeast fitness was 0.563.
C34U C55G gave a yeast fitness of 0.56.
In the case of U35C G52A, the yeast fitness is reported as 0.658.
U35C C46A C49A gave a yeast fitness of no more than 0.5.
Work on A36C C49A U54C U64C yielded a yeast fitness of no more than 0.5.
With A36U A43U the yeast fitness was 0.638.
A36U A40G U53A showed a yeast fitness of 0.627.
Work on U35G G51A yielded a yeast fitness of 0.634.
A36U C46A gave a yeast fitness of 0.763.
A36U C46U showed a yeast fitness of 0.608.
Work on U35A G52A yielded a yeast fitness of 0.532.
Work on U35C A43C C55G A65U yielded a yeast fitness of no more than 0.5.
C34U A40C A42C G48A gave a yeast fitness of no more than 0.5.
U35C G44C gave a yeast fitness of 0.88.
A36G C55A gave a yeast fitness of 0.729.
